Experimental data taken from ChEMBL document CHEMBL2346548, “Design, synthesis, and structure-activity relationship studies of tryptanthrins as antitubercular agents” (J Nat Prod, 2013).
≈ marks a conversion by molar mass, not a printed value.

How the values were obtained:
[1] = tested on: Mycobacterium tuberculosis; test: Antitubercular activity against Mycobacterium tuberculosis H37Rv incubated at 37 degC for 7 days by microplate alamar blue assay; assay type: functional; details: for MIC: Mycobacterium tuberculosis, H37Rv, 168 h
Procedure, shortened: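 Mtb H37Rv was grown in 7H9 broth with glycerol, Casitone, 10% OADC and 0.05% Tween 80 to OD600 0.4. Compounds were 2-fold serially diluted from DMSO stocks in 7H9, and wells were inoculated at 2 × 10⁵ CFU/mL. After 7 days at 37 °C, Alamar Blue was added and read after a further 24 h. MIC was the lowest concentration preventing the blue-to-pink change.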

[2] = tested on: Mycobacterium tuberculosis; test: Antitubercular activity against non-replicating Mycobacterium tuberculosis H37Rv incubated for 10 days by LORA method; assay type: functional; details: 240 h
Procedure, shortened: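 H37Rv carrying pFCA-luxAB was adapted to low oxygen by gradual self-depletion in a sealed, slowly stirred flask. It was then exposed to compounds for 10 days under anaerobic conditions. Cultures recovered for 28 h in ambient oxygen before n-decanal substrate was added and luminescence read. MIC was the lowest concentration giving a 90% reduction in luminescence versus untreated controls.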

Vero = test: Cytotoxicity against african green monkey Vero cells; assay type: cell-based, Chlorocebus sabaeus
[3] = tested on: Mycobacterium tuberculosis; test: Antitubercular activity against Mycobacterium tuberculosis H37Rv incubated at 37 degC for 14 days in presence of 40% human serum by microplate alamar blue assay; assay type: functional; details: 336 h
Procedure, shortened: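 This is the MABA run in 7H9 broth containing 40% human serum. Compounds were 2-fold serially diluted, and wells were inoculated with H37Rv at 2 × 10⁵ CFU/mL. Incubation was at 37 °C for 14 days, then Alamar Blue was added. MIC was the lowest concentration preventing the blue-to-pink colour change.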

[4] = Solubility in simulated gastric fluid at pH 1.5 by HPLC method; assay type: physicochemical
Procedure, shortened: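 Compound at 200 μM final in 2% DMSO in simulated gastric fluid, shaken 24 h at room temperature; HPLC-photodiode array detection at 230 nm; duplicate means.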

[5] = Solubility in simulated intestinal fluid at pH 7.6 by HPLC method; assay type: physicochemical
Procedure, shortened: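 Simulated intestinal fluid medium; each analogue 200 μM final in 2% DMSO, shaken 24 h at room temperature, then HPLC with photodiode array read at 230 nm; duplicate, means given.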

[6] = Efflux ratio in human Caco2 cells incubated for 1 hr at 37 degC by HPLC-MS/MS method; assay type: ADME, cell-based; details: Caco-2
[7] = Aqueous solubility in PBS buffer at pH 7.4 by HPLC method; assay type: physicochemical; details: PBS buffer, read-out: solubility
Procedure, shortened: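 Compound at 200 μM final in 2% DMSO in PBS pH 7.4, shaken 24 h at room temperature; quantified by HPLC with photodiode array detection at 230 nm; duplicate, mean reported.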

[8] = Permeability across basolateral to apical side in human Caco2 cells incubated for 1 hr at 37 degC by HPLC-MS/MS method; assay type: ADME, cell-based; details: Caco-2
[9] = Permeability across apical to basolateral side in human Caco2 cells incubated for 1 hr at 37 degC by HPLC-MS/MS method; assay type: ADME, cell-based; details: Caco-2
Procedure, shortened: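 TC7 (Caco-2 subclone) monolayer; 10 μM compound in 1% DMSO in HBSS-MES pH 6.5 on apical donor side, basolateral receiver pH 7.4; shaken 1 h at 37 °C; receiver sampled, HPLC-MS/MS; duplicate means.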

[10] = Metabolic stability in human liver microsomes assessed as parent compound remaining at 1 uM incubated for 1 hr by HPLC-MS/MS method; assay type: ADME, Microsome; details: read-out: Stability
Procedure, shortened: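 Pooled mixed-gender human liver microsomes (0.3 mg/mL protein), 1 μM compound with NADP-regenerating system in phosphate buffer pH 7.4, 1 h at 37 °C; parent measured at start and end by HPLC-MS/MS; duplicate means.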

[11] = Chlorocebus sabaeus, Vero, read-out: IC50

SMILES: O=C1c2ccccc2-n2c1nc1ncccc1c2=O
- MIC [1]: 4 µg/mL (≈ 16 µM)
- MIC90 [2]: 23 µg/mL (≈ 92.3 µM)
- IC50 (Vero; [11]): 24 µg/mL (≈ 96.3 µM)
- MIC [3]: 8 µg/mL

SMILES: O=C1c2cc(F)ccc2-n2c1nc1ccccc1c2=O
- MIC [1]: 0.125 µg/mL (≈ 0.47 µM)
- solubility [4]: 8.5 µM (≈ 2.26 µg/mL)
- solubility [5]: 18.8 µM (≈ 5.01 µg/mL)
- MIC90 [2]: > 50 µg/mL
- efflux ratio at 1 h [6]: > 1
- IC50 (Vero; [11]): > 50 µg/mL
- solubility [7]: 4.9 µM (≈ 1.3 µg/mL)
- Papp B→A at 1 h [8]: 29.9 ×10⁻⁶ cm/s
- MIC [3]: 0.5 µg/mL
- Papp A→B at 1 h [9]: 66.6 ×10⁻⁶ cm/s
- remaining at 1 h, 1 µM [10]: 46%

SMILES: O=C1c2cc(F)ccc2-n2c1nc1ncccc1c2=O
- MBC90 [1]: 1 µg/mL (≈ 3.74 µM)
- MIC [1]: 1 µg/mL (≈ 3.74 µM)
- IC50 (Vero; [11]): 0.3 µg/mL (≈ 1.12 µM)
- MIC [3]: 2 µg/mL

SMILES: O=C1c2ccc(N3CCOCC3)cc2-n2c1nc1ccncc1c2=O
- MIC [1]: 32 µg/mL (≈ 95.7 µM)
- IC50 (Vero; [11]): > 20 µg/mL
- MIC [3]: > 32 µg/mL

SMILES: O=C1C2=Nc3ccncc3CN2c2ccc(Cl)cc21
- MIC [1]: 2 µg/mL (≈ 7.42 µM)
- MIC90 [2]: 8.3 µg/mL (≈ 30.8 µM)
- IC50 (Vero; [11]): 3.7 µg/mL (≈ 13.7 µM)

SMILES: O=C1C2=Nc3ccncc3CN2c2ccccc21
- MIC [1]: 16 µg/mL (≈ 68 µM)
- MIC90 [2]: > 20 µg/mL
- IC50 (Vero; [11]): > 20 µg/mL

SMILES: O=C1C2=Nc3ccccc3CN2c2ccccc21
- MIC [1]: 1 µg/mL (≈ 4.27 µM)
- MIC90 [2]: 20 µg/mL (≈ 85.4 µM)
- IC50 (Vero; [11]): 42 µg/mL (≈ 179 µM)
- MIC [3]: 2 µg/mL

SMILES: O=C1C2=Nc3ccccc3CN2c2ccc(OC(F)(F)F)cc21
- MIC [1]: 0.125 µg/mL (≈ 0.393 µM)
- IC50 (Vero; [11]): 1.3 µg/mL (≈ 4.08 µM)
- MIC [3]: 0.5 µg/mL

SMILES: O=C1c2ccccc2-n2c1nc1ccncc1c2=O
- MIC [1]: 0.5 µg/mL (≈ 2.01 µM)
- MIC90 [2]: 1.6 µg/mL (≈ 6.42 µM)
- IC50 (Vero; [11]): 5.3 µg/mL (≈ 21.3 µM)
- MIC [3]: 0.25 µg/mL

SMILES: O=C1c2cc(Cl)ccc2-n2c1nc1ccncc1c2=O
- MIC [1]: 0.25 µg/mL (≈ 0.881 µM)
- MIC90 [2]: 0.68 µg/mL (≈ 2.4 µM)
- IC50 (Vero; [11]): 8.5 µg/mL (≈ 30 µM)
- MIC [3]: 0.25 µg/mL

SMILES: O=C1c2ccc(N3CCNCC3)cc2-n2c1nc1ccncc1c2=O
- MIC [1]: > 4 µg/mL
- IC50 (Vero; [11]): 11 µg/mL (≈ 33 µM)
- MIC [3]: > 4 µg/mL

SMILES: O=C1c2ccc(N3CCCCC3)cc2-n2c1nc1ccncc1c2=O
- MIC [1]: 16 µg/mL (≈ 48.1 µM)
- IC50 (Vero; [11]): 20 µg/mL (≈ 60.2 µM)
- MIC [3]: > 32 µg/mL

SMILES: CC(C)(C)OC(=O)N1CCN(c2ccc3c(c2)-n2c(nc4ccncc4c2=O)C3=O)CC1
- MIC [1]: 16 µg/mL (≈ 36.9 µM)
- IC50 (Vero; [11]): 24 µg/mL (≈ 55.4 µM)
- MIC [3]: > 32 µg/mL

SMILES: O=C1c2ccc(Cl)cc2-n2c1nc1ccncc1c2=O
- MIC [1]: 0.125 µg/mL (≈ 0.441 µM)
- IC50 (Vero; [11]): 9 µg/mL (≈ 31.7 µM)
- MIC [3]: 1 µg/mL

SMILES: O=C1c2cc(Br)ccc2-n2c1nc1ncccc1c2=O
- MIC [1]: 16 µg/mL (≈ 48.8 µM)
- IC50 (Vero; [11]): > 20 µg/mL
- MIC [3]: 32 µg/mL

SMILES: O=C1c2ccc(N3CCCCC3)cc2-n2c1nc1ncccc1c2=O
- MIC [1]: 4 µg/mL (≈ 12 µM)
- IC50 (Vero; [11]): 81 µg/mL (≈ 244 µM)
- MIC [3]: 16 µg/mL

SMILES: O=C1c2ccc(N3CCOCC3)cc2-n2c1nc1ncccc1c2=O
- IC50 (Vero; vero): ND(Insoluble)

SMILES: CC(C)(C)OC(=O)N1CCN(c2ccc3c(c2)-n2c(nc4ncccc4c2=O)C3=O)CC1
- IC50 (Vero; vero): ND(Insoluble)

SMILES: O=C1c2cc(OC(F)(F)F)ccc2-n2c1nc1cnccc1c2=O
- MIC [1]: 0.125 µg/mL (≈ 0.375 µM)
- MIC90 [2]: 1.5 µg/mL (≈ 4.5 µM)
- IC50 (Vero; [11]): 5.4 µg/mL (≈ 16.2 µM)
- MIC [3]: 0.25 µg/mL

SMILES: O=C1c2cc(OC(F)(F)F)ccc2-n2c1nc1ccncc1c2=O
- MBC90 [1]: 0.125 µg/mL (≈ 0.375 µM)
- MIC [1]: 0.063 µg/mL (≈ 0.189 µM)
- MIC90 [2]: 0.64 µg/mL (≈ 1.92 µM)
- IC50 (Vero; [11]): 5.7 µg/mL (≈ 17.1 µM)
- MIC [3]: 0.5 µg/mL

SMILES: O=C1c2cc(C(=O)N3CCOCC3)ccc2-n2c1nc1ccccc1c2=O
- MIC [1]: 8 µg/mL (≈ 22.1 µM)
- MIC90 [2]: > 10 µg/mL
- IC50 (Vero; [11]): > 10 µg/mL
- MIC [3]: 32 µg/mL

SMILES: O=C1c2ccc(N3CCCCC3)cc2-n2c1nc1ccccc1c2=O
- MIC [1]: > 128 µg/mL
- IC50 (Vero; [11]): 18 µg/mL (≈ 54.3 µM)
- MIC [3]: > 128 µg/mL
